Assay outcomes as filed in PubChem.
dFosB act: activators of delta FosB homodimer, primary screen, biochemical, fluorescence polarization, TAMRA-CDK5 oligo, single point; hit rate 0.99% among 340,000; Protein FosB (Mus musculus), P13346; activation, % at 25 µM; purified delta FosB; percent of positive-control signal above neutral wells;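 active = mean activation above about 17%, with every replicate also reaching it, limit read from the data, passing the limit was not always enough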
Target sequence (P13346 whole entry, looked up): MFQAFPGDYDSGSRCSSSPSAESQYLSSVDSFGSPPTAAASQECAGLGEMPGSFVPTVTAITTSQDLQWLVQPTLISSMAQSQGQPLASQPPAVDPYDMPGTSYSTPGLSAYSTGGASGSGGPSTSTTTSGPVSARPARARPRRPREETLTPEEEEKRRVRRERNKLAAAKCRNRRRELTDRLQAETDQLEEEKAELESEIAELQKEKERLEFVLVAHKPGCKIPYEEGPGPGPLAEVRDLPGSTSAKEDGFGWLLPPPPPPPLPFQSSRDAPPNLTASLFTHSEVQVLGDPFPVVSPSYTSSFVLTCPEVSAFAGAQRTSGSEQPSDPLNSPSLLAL
PvdQ inh: P. aeruginosa PvdQ acylase inhibitors, primary screen, biochemical, fluorescence, plate reader and imaging, single point; PvdQ acylase [Pseudomonas aeruginosa LESB58]; purified PvdQ acylase; inhibition, % at 10 µM; hit rate 0.063% among 340,000; AID 488965, 2010; in the data active = inhibition above about 30%, passing the limit was not always enough
SR-BI DiI-HDL act: activators of SR-BI mediated DiI-HDL uptake, primary screen, ldlA[mSR-BI] CHO cells, DiI fluorescence | AID 504775, 2011 | 3 h; 100 = double the neutral-control signal | hit rate 0.096% among 320,000 | activation, % at 12.5 µM;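 active = mean replicate activation of at least 60% and every replicate at or above 60%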
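Assay system: LDL receptor-deficient CHO ldlA cells overexpressing murine SR-BI / Medium: BSA-supplemented, HEPES-buffered Ham's F12, pH 7.4 / Probe or stimulus: DiI-labelled HDL at 10 µg/mL final / Timing: compound with DiI-HDL co-incubation, 3 h at 37 °C / Technique: bottom-read cell fluorescence after medium removal, ex 550/em 595 nm / Measure: HDL uptake via cellular fluorescence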
rRNA inh HTS: reduced GFP signal of wild-type E. coli, primary screen, bacterial rRNA inhibitor project, GFP/RFP fluorescence, OD600, single point; hit rate 1.6% among 350,000; GFP signal change (wild-type ribosome), % (concentration not given with the values); AID 720706, 2013; E. coli WT GFP vs humanized-ribosome RFP mutants, 24 h; stronger effect = lower value; DMSO median 0, no signal -100;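 active = significant combined selectivity score with lowered wild-type GFP, culture density cut under 30%, mutant RFP and density less affected; inactive = any of these conditions unmet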
SR-BI HDL uptake: inhibitors of SR-BI mediated HDL lipid uptake, primary screen, ldlA[mSR-BI] cells, fluorescence, single point | AID 488896, 2010 | inhibition, % at 12.5 µM | hit rate 0.96% among 320,000 | ldlA[mSR-BI] CHO cells, DiI-HDL uptake fluorescence, 3 h;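 active = mean replicate inhibition of at least 70% and a set share of replicates each scoring 70 or more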
XiGFP reactiv: activators of inactive X chromosome reactivation, primary screen, imaging, XiGFP fibroblasts, GFP high-content imaging, set 2 | XiGFP mouse fibroblasts, % GFP-positive cells imaging, 3 d; cells co-treated with 5-aza-dC sensitizer; scaled so ellipticine positive control = 100% | AID 743238, 2013 | activation, % at 7.58 µM | hit rate 0.055% among 360,000;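 active = mean normalized replicate activation at least 10% and every replicate at or above 10%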
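assay system = SV40-immortalized XiGFP fibroblast cells, line 68-5-11 | buffer or medium = DMEM plus 5-aza-dC sensitizer | doses = single-point pinned compound dosing | times = 3-day compound exposure, then 15 min fixation at room temperature | benchmarks = positive control ellipticine, 6 µM final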
Numbers stand for hits; i = inactive; nt = no result shown. Rows were chosen to be rich in hits. Some 2.6% of all compounds tested hit in one or more screens of this group.

SMILES	dFosB act	PvdQ inh	SR-BI DiI-HDL act	rRNA inh HTS	SR-BI HDL uptake	XiGFP reactiv
O=C(Nc1ccc(N2CCOCC2)cc1)c1ccc([N+](=O)[O-])o1	i	i	i	-19.2	i	i
COc1cccc(NC(=O)CN2C(=O)NC3(CCc4ccccc43)C2=O)c1 (configuration not stated)	i	i	nt	i	i	i
O=C(CCc1c[nH]c2ccccc12)N1CCN(c2ccc(O)cc2)CC1	i	i	nt	-29.1	nt	i
CCOC(=O)N1CCN(C(=O)CN(C)S(=O)(=O)c2ccc(OC)c(OC)c2)CC1	i	i	i	nt	i	nt
CC(=O)Nc1ccc2c(c1)C(=O)N(C)[C@@H]1CC[C@H](CC(=O)N3CCc4ccccc4C3)O[C@H]1CO2	nt	nt	nt	i	nt	i
O=C1C2C(C(=O)N1Cc1ccco1)C1C=CC2C12CC2 (configuration not stated)	i	87	i	nt	i	nt
Cc1ccc(C(C)C)c(OCC(=O)Nc2sc3c(c2C#N)CC(C)(C)NC3(C)C)c1	i	i	nt	nt	nt	nt
COc1ccc([N+](=O)[O-])cc1NC(=O)c1cn(-c2ccc(Cl)cc2)c(=O)c2ccccc12	i	i	i	i	74	i
Cc1ccc(S(=O)(=O)N(C)c2ccc(OCC(=O)Nc3cccc(-n4cnnn4)c3C)cc2)cc1	i	i	i	i	84	i
CCN(CC)S(=O)(=O)c1ccc(C(=O)NCCc2cc3c(OC)ccc(OC)c3[nH]c2=O)cc1	i	i	i	nt	88.6	nt
COCc1nnc(NC(=O)C23CC4CC(CC(C4)C2)C3)s1	i	i	i	i	i	i
COc1ccc(CCNC(=O)CCc2nc3ccccc3[nH]2)cc1OC	i	i	nt	i	nt	i
O=C(NNC(=O)c1cc2cc(Br)ccc2oc1=O)c1ccc(O)cc1O	i	i	i	nt	83	i
CCCN1C(=O)/C(=C\C=C2\N(CC)c3ccccc3C2(C)C)SC1=S	i	i	i	i	87	i
COc1ccc(NC(=O)CSc2nc(N)c(C#N)cc2C#N)cc1	i	i	i	i	i	nt
Cc1nn(C)cc1NC(=O)C[C@@H]1CC[C@@H]2[C@@H](COc3ccc(NC(=O)C4CCC4)cc3C(=O)N2C)O1	nt	nt	nt	-16	nt	i
CCN1CCN(Cc2ccc(NC(=O)c3ccc(C)c(NC(=O)C4=NN(c5ccccc5)C(=O)C4)c3)cc2C(F)(F)F)CC1	66	i	i	i	i	i
Cc1cccc(-c2nnn3c2nc(NCCc2ccc(S(N)(=O)=O)cc2)c2ccccc23)c1	i	i	i	nt	i	i
O=C(Cc1ccc(Cl)cc1)Nc1cc(S(=O)(=O)N2CCOCC2)ccc1N1CCCC1	i	i	i	-26	i	i
O=C(CNC(=O)c1ccco1)Nc1ccc(S(=O)(=O)N2CCCC2)cc1	i	i	i	nt	i	nt
Clc1nccc(N2CCN(c3ccccc3Cl)CC2)n1	nt	nt	nt	-25	nt	i
CNc1ccc(N=Nc2cccc3ncccc23)cc1	i	i	i	nt	i	i
Cc1ccc(OCc2ccc(C(=O)O)o2)c([N+](=O)[O-])c1	i	i	i	-26.5	i	i
COc1ccc(Cl)cc1NC(=O)c1ccccc1C	i	i	i	nt	86.2	nt
COc1cccc(C2c3cc4c(cc3OC(N3CCCC3)C2C)OCO4)c1O (configuration not stated)	i	i	i	-19.5	i	i
SMILES	dFosB act	PvdQ inh	SR-BI DiI-HDL act	rRNA inh HTS	SR-BI HDL uptake	XiGFP reactiv
Cc1ccc(NC(=O)CN(C)C(=O)Cc2coc3cc(C)c(C)cc23)cc1	i	i	i	-23.3	i	i
CCN(CC)S(=O)(=O)c1ccc(N2CCCCC2)c(NC(=O)/C(C#N)=C/c2ccc(OC)cc2)c1	i	i	i	nt	i	i
O=C(Nc1cc(F)ccc1F)N1CCN(c2ccnc3cc(Cl)ccc23)CC1	i	i	nt	-27.6	nt	i
COc1ccc(/C=N/NC(=O)c2ccoc2C)cc1OC	i	i	i	nt	i	i
CCN1C(=O)/C(=C/C=C2\C=CN(CC)c3ccccc32)SC1=S	i	i	i	nt	140	i
COC(=O)c1cn(CCOc2ccc(C)cc2)c2ccccc12	i	i	i	nt	i	nt
CCOc1ccc(S(=O)(=O)NCCCl)cc1	i	i	i	i	i	i
COc1ccc([N+](=O)[O-])cc1NC(=O)C1(c2ccccc2)CCOCC1	i	i	i	i	i	i
CCOC(=O)C(=N/O)/C(C)=N/NC(=O)C(=O)Nc1cc(Cl)ccc1Cl	i	i	i	nt	80.8	i
COc1ccc(NCC(O)Cn2c(C)c(C)c3ccccc32)cc1 (configuration not stated)	i	i	i	-40.0	i	i
CC(C)CSc1nsc(N)n1	i	i	i	i	i	nt
COc1cc(OC)cc(-c2c(-c3cccs3)c3cc(-c4ccc5cc[nH]c5c4)ccc3n2C)c1	i	i	i	i	109.0	i
O=C(c1cnc(N2CCN(c3ncccn3)CC2)c2ccccc12)N1CCN(c2ncccn2)CC1	i	i	i	nt	i	nt
CC(C)NC(=O)N(C)C[C@H]1OCCCC[C@@H](C)Oc2ccc(NC(=O)CCC(F)(F)F)cc2C(=O)N([C@H](C)CO)C[C@@H]1C	nt	nt	nt	i	nt	i
CN1C(=O)c2cc(NC(=O)c3cccc(F)c3)ccc2OC[C@@H]2O[C@@H](CC(=O)N3CCc4ccccc4C3)CC[C@H]21	nt	nt	nt	i	nt	i
Cc1cccc(N2CC(C(=O)Nc3ccc(S(=O)(=O)Nc4nccs4)cc3)CC2=O)c1C (configuration not stated)	i	i	nt	i	nt	i
CCN1CCN(CC(=O)N2N=C(c3cccs3)CC2c2ccc(OC)c(OC)c2)C(=O)C1=O (configuration not stated)	i	i	i	i	i	i
CC(C)Oc1ccc(CCC(=O)N/N=C/c2ccncc2)cc1	nt	nt	nt	i	nt	i
O=C1CC(=C(c2ccccc2)c2ccccc2)C(=O)N1CCCN1CCN(c2cccc(Cl)c2)CC1	i	i	i	nt	i	nt
O=C(Nc1cccc(S(=O)(=O)N2CCOCC2)c1)c1cc2ccccc2o1	i	i	i	i	i	i
